{
  "source": "ChEMBL document CHEMBL4130635",
  "about": "“2,4-Diaminoquinazolines as Dual Toll-like Receptor (TLR) 7/8 Modulators for the Treatment of Hepatitis B Virus” (J Med Chem, 2018)",
  "key": {"[1]": {"target": "Cytochrome P450 2D6 (Homo sapiens, UniProt P10635)", "sequence (P10635 whole entry)": "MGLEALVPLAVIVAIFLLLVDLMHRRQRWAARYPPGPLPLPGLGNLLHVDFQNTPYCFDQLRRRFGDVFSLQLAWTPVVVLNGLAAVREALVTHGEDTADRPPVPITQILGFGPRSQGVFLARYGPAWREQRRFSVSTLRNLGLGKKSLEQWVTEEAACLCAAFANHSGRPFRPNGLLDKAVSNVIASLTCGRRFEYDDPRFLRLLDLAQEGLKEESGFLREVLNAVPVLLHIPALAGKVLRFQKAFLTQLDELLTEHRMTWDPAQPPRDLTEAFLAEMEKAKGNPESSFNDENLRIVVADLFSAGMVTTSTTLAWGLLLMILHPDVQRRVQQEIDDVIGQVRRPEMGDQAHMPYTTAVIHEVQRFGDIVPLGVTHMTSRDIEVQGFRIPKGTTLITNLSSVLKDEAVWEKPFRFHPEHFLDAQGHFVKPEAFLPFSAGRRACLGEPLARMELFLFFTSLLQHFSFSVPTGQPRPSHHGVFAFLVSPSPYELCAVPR", "assay": "Inhibition of CYP2D6 (unknown origin)", "assay_type": "ADME"}, "[2]": {"system": "Plasma", "assay": "Upregulation of IP-10 mRNA expression levels in C57BL/6J mouse plasma at 1 mg/kg, po by RT-qPCR analysis (reference value: 1)", "assay_type": "functional"}, "[3]": {"target": "T1, TLR7 and TLR8 (Homo sapiens) (UniProt Q9NYK1+Q9NR97)", "T1 sequence (Q9NR97 whole entry, looked up)": "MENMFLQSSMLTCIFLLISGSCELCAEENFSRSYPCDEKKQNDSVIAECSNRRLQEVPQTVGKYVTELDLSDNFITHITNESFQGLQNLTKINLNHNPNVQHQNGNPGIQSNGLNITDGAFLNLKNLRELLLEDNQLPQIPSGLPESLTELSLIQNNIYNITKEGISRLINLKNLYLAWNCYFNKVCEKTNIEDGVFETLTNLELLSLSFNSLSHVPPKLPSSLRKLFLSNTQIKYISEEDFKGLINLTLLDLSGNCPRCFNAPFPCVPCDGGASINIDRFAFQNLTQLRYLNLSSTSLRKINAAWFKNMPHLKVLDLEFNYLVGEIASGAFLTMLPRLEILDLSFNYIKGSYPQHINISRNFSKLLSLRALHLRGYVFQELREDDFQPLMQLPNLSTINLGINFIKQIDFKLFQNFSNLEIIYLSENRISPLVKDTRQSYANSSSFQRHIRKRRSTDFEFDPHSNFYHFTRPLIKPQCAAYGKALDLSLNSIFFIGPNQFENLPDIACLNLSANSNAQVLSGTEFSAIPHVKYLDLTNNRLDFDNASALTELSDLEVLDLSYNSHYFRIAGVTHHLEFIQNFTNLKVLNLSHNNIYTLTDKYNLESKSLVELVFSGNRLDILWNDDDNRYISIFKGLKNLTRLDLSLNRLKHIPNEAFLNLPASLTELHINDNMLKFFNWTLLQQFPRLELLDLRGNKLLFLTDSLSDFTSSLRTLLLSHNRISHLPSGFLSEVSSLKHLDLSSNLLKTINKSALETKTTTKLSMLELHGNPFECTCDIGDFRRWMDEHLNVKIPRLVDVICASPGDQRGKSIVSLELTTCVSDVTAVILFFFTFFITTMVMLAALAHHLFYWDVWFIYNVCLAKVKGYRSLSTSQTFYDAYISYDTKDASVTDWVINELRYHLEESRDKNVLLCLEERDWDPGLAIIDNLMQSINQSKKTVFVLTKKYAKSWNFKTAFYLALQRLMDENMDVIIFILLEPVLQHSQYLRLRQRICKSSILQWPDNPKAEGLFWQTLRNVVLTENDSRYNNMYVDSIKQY", "T1 sequence (Q9NYK1 whole entry, looked up)": "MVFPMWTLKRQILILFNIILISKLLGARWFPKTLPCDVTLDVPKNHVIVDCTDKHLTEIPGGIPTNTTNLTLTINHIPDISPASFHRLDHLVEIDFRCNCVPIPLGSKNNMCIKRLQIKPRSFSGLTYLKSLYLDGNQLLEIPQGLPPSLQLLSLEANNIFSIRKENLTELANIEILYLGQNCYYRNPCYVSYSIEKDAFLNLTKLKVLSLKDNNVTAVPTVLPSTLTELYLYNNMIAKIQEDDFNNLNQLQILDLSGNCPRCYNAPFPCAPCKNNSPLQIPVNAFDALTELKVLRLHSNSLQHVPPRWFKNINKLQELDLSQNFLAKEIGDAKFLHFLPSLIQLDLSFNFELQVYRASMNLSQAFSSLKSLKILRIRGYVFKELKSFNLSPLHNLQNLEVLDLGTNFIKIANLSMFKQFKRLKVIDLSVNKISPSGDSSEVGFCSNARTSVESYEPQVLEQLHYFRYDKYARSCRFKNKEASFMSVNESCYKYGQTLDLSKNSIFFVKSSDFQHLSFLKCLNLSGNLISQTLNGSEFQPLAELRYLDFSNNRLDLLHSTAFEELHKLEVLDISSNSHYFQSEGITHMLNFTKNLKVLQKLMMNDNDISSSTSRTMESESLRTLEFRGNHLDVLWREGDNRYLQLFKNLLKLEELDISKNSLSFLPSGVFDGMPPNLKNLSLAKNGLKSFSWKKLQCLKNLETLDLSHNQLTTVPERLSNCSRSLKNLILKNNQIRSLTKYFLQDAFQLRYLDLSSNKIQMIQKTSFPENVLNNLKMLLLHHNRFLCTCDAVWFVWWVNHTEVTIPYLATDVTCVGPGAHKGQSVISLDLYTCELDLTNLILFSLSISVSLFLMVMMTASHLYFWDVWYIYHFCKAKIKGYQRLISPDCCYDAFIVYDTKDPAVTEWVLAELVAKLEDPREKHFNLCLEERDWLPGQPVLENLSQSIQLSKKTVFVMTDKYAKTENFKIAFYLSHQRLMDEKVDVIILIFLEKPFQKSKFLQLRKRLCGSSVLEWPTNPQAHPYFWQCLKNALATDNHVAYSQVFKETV", "assay": "Agonist activity at TLR7/8 in human PBMCs co-cultured with primary human hepatocytes infected with HBV genotype C for 12 days assessed as increase in IFNgamma levels up to 5 uM measured after 42 days"}, "[4]": {"assay": "AUC (0 to last) in C57BL/6J mouse plasma at 10 mg/kg, po by LC-MS analysis", "assay_type": "ADME, organism-based", "parameters": "dose 10 mg/kg, route oral, time 0 - last", "method_in_brief": "(§1)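 Healthy C57BL/6 mice were dosed once by mouth at 0.3, 1, 3, 10 or 30 mg/kg in 20% HP-β-CD, in groups of 15 per dose. Three mice per group were sacrificed at 0.5, 1, 2, 4 or 7 h, and plasma and liver compound levels were measured by LC–MS. Values were rounded to whole numbers.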"}, "[5]": {"system": "Liver", "assay": "Effect on cytokine profile in C57BL/6J mouse liver assessed as IFNgamma levels at 10 mg/kg, po by multiplex assay", "assay_type": "functional", "method_in_brief": "(§2)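 Single oral gavage in 20% HP-β-CD to healthy C57BL/6 mice, groups of 15 at 0.3, 1, 3, 10 or 30 mg/kg. Three mice per group sacrificed at 0.5, 1, 2, 4 or 7 h. Plasma and liver cytokines by multiplex, maximum level reported, rounded to nearest multiple of 5.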"}, "[6]": {"assay": "Stability in dog hepatocytes assessed compound turnover at 1 uM after 60 mins", "assay_type": "ADME, cell-based, Canis lupus familiaris, Hepatocyte", "settings": "read-out: Drug metabolism"}, "[7]": {"system": "Liver", "assay": "Induction of IFNalpha levels in C57BL/6J mouse liver at 0.3 mg/kg, po by ELISA (reference value: 30 pg/g)", "assay_type": "functional"}, "[8]": {"target": "D(1A) dopamine receptor (Homo sapiens, UniProt P21728)", "sequence (P21728 whole entry)": "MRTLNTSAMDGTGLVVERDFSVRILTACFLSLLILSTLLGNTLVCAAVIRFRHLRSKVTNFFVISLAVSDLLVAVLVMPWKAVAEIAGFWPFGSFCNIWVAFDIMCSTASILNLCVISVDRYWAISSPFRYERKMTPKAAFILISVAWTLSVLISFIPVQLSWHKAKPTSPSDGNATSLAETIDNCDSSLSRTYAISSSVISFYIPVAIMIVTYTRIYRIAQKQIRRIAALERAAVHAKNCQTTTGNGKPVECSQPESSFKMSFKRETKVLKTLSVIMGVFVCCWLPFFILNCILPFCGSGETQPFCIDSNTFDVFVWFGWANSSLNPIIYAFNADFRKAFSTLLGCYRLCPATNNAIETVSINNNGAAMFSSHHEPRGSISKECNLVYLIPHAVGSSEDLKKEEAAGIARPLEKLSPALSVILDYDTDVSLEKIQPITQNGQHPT", "assay": "Inhibition of dopamine D1 receptor (unknown origin)"}, "[9]": {"system": "Plasma", "assay": "Anti-inflammatory activity in C57BL/6J mouse plasma assessed as IL-10 levels at 1 mg/kg, po by multiplex assay (reference value: 120 pg/ml)", "assay_type": "functional", "method_in_brief": "as §2"}, "[10]": {"system": "Plasma", "assay": "Proinflammatory activity in C57BL/6J mouse plasma assessed as IL-1beta levels at 30 mg/kg, po by multiplex assay (reference value: 60 pg/ml)", "assay_type": "functional"}, "[11]": {"assay": "AUC (0 to last) in C57BL/6J mouse liver at 10 mg/kg, po by LC-MS analysis", "assay_type": "ADME, organism-based", "settings": "in vivo", "method_in_brief": "as §1"}, "[12]": {"system": "Plasma", "assay": "Proinflammatory activity in C57BL/6J mouse plasma assessed as CXCL-1 levels at 10 mg/kg, po by multiplex assay (reference value: 230 pg/ml)", "assay_type": "functional"}, "[13]": {"system": "Plasma", "assay": "Proinflammatory activity in C57BL/6J mouse plasma assessed as IL-1beta levels at 1 mg/kg, po by multiplex assay (reference value: 60 pg/ml)", "assay_type": "functional, organism-based"}, "[14]": {"system": "Liver", "assay": "Upregulation of IP-10 mRNA expression levels in C57BL/6J mouse liver at 10 mg/kg, po by RT-qPCR analysis (reference value: 1)", "assay_type": "functional"}, "[15]": {"system": "Cynomolgus monkey", "assay": "Activation of monocytes in cynomolgus monkey plasma assessed as upregulation of MIP1 levels at 9 mg/kg, po after 24 hrs by Luminex assay (reference value: 37 pg/ml)", "assay_type": "functional, Macaca fascicularis"}, "[16]": {"system": "Liver", "assay": "Proinflammatory activity in C57BL/6J mouse liver assessed as IL-1beta levels at 30 mg/kg, po by multiplex assay", "assay_type": "functional"}, "[17]": {"system": "Plasma", "assay": "Induction of IFNalpha levels in C57BL/6J mouse plasma at 10 mg/kg, po by ELISA", "assay_type": "functional"}, "[18]": {"target": "T1, TLR7 and TLR8 (Homo sapiens)", "assay": "Agonist activity at TLR7/8 in human PBMCs co-cultured with primary human hepatocytes infected with HBV genotype C for 12 days assessed as increase in fractalkine sCD40L levels up to 5 uM measured after 42 days"}, "[19]": {"system": "Cynomolgus monkey", "assay": "Induction of ISG response in cynomolgus monkey plasma assessed as upregulation of Oas1b mRNA expression at 9 mg/kg, po after 24 hrs by Fluidigm RT-qPCR analysis (reference value: 1)", "assay_type": "functional, Macaca fascicularis", "method_in_brief": "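Cynomolgus monkeys, single oral doses of 1, 3, 9 and 30 mg/kg with a planned 2-week wash-out between doses. Systemic ISG (ISG15, Mx1, OAS1) mRNA was measured by Fluidigm RT-qPCR at 1, 2, 4, 8 and 24 h postdose.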"}, "[20]": {"system": "Liver", "assay": "Induction of IFNalpha levels in C57BL/6J mouse liver at 30 mg/kg, po by ELISA (reference value: 30 pg/g)", "assay_type": "functional"}, "[21]": {"target": "T1, TLR7 and TLR8 (Homo sapiens)", "assay": "Agonist activity at TLR7/8 in human PBMCs co-cultured with primary human hepatocytes infected with HBV genotype C for 12 days assessed as increase in IL-1Ra levels up to 5 uM measured after 42 days"}, "[22]": {"system": "Cynomolgus monkey", "assay": "Activation of monocytes in cynomolgus monkey plasma assessed as upregulation of IL1Ra levels at 1 mg/kg, po after 24 hrs by Luminex assay (reference value: 320 pg/ml)", "assay_type": "functional, Macaca fascicularis"}, "[23]": {"assay": "Ratio of drug level in Sprague-Dawley rat liver to plasma at 10 mg/kg, po"}, "[24]": {"assay": "Intrinsic clearance in cynomolgus monkey liver microsomes assessed per mg protein at 1 uM up to 60 mins", "assay_type": "ADME, Macaca fascicularis, microsome", "settings": "read-out: CLH", "method_in_brief": "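Cynomolgus monkey liver microsomes at 1 mg/mL microsomal protein, incubated at 37 °C with 1 μM test compound. Serial samples taken at intervals up to 60 min and analysed for remaining compound concentration to derive intrinsic clearance, expressed as (μL/min)/mg protein and rounded to the nearest whole number.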"}, "[25]": {"system": "Cynomolgus monkey", "assay": "Effect on cytokine profile in cynomolgus monkey plasma assessed as IL-12P70 levels at 1 mg/kg, po after 24 hrs by Luminex assay (reference value: 2.17 pg/ml)", "assay_type": "functional, organism-based", "settings": "Macaca fascicularis", "method_in_brief": "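Healthy cynomolgus monkeys given single oral doses of 1, 3, 9 and 30 mg/kg, with a 2-week wash-out planned between doses. Systemic cytokine levels in plasma were sampled at 0.5, 1, 2, 4, 9 and 24 h postdose.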"}, "[26]": {"system": "Liver", "assay": "Anti-inflammatory activity in C57BL/6J mouse liver assessed as IL-10 levels at 30 mg/kg, po by multiplex assay (reference value: 2 pg/g)", "assay_type": "functional", "method_in_brief": "as §2"}, "[27]": {"system": "Liver", "assay": "Upregulation of IP-10 mRNA expression levels in C57BL/6J mouse liver at 3 mg/kg, po by RT-qPCR analysis (reference value: 1)", "assay_type": "functional"}, "[28]": {"system": "Cynomolgus monkey", "assay": "Proinflammatory activity in cynomolgus monkey plasma assessed as IL-8 levels at 3 mg/kg, po after 24 hrs by Luminex assay (reference value: 430 pg/ml)", "assay_type": "functional, Macaca fascicularis"}, "[29]": {"assay": "Inhibition of CYP450 (unknown origin)", "assay_type": "ADME", "settings": "human"}, "[30]": {"assay": "AUC (0 to last) in C57BL/6J mouse plasma at 30 mg/kg, po by LC-MS analysis", "assay_type": "ADME, organism-based", "parameters": "dose 30 mg/kg, time 0 - last, route oral", "method_in_brief": "as §1"}, "[31]": {"system": "Liver", "assay": "Effect on cytokine profile in C57BL/6J mouse liver assessed as IL-12p70 levels at 1 mg/kg, po by multiplex assay (reference value: 5 pg/g)", "assay_type": "functional, organism-based", "method_in_brief": "as §2"}},
  "note": "Activity calls are given as the source filed them. The rule behind the calls is not given here.",
  "data": [
    {"smiles": "CCC[C@@H](CCO)Nc1nc(N)nc2c(F)cccc12", "values": [
      {"measurement": "IC50", "setting": "[1]", "result": 5.7, "unit": "µM"},
      {"measurement": "fold change (FC)", "setting": "[2]", "result": 845},
      {"measurement": "Activity", "setting": "[3]", "result": "Active"},
      {"measurement": "AUC(0-t)", "setting": "[4]", "result": 141, "unit": "ng·h/mL"},
      {"measurement": "Activity", "setting": "[5]", "result": 430, "unit": "pg/g"},
      {"measurement": "metabolised at 1 h, 1 µM", "setting": "[6]", "result": 77, "unit": "%"},
      {"measurement": "Activity", "setting": "[7]", "result": 100, "unit": "pg/g"},
      {"measurement": "IC50", "setting": "[8]", "result": "> 10", "unit": "µM"},
      {"measurement": "Activity", "setting": "[9]", "result": 485, "unit": "pg/mL"},
      {"measurement": "Activity", "setting": "[10]", "result": 70, "unit": "pg/mL"},
      {"measurement": "AUClast", "setting": "[11]", "result": 2315, "unit": "ng·h/g"},
      {"measurement": "Activity", "setting": "[12]", "result": ">10000", "unit": "pg/mL"},
      {"measurement": "Activity", "setting": "[13]", "result": "Below limit of detection"},
      {"measurement": "fold change (FC)", "setting": "[14]", "result": 800},
      {"measurement": "Activity", "setting": "[15]", "result": 310, "unit": "pg/mL"},
      {"measurement": "Activity", "setting": "[16]", "result": 56615, "unit": "pg/g"},
      {"measurement": "Activity", "setting": "[17]", "result": ">3200", "unit": "pg/mL"},
      {"measurement": "Activity", "setting": "[18]", "result": "Active"},
      {"measurement": "fold change (FC)", "setting": "[19]", "result": 260},
      {"measurement": "Activity", "setting": "[20]", "result": 955, "unit": "pg/g"},
      {"measurement": "Activity", "setting": "[21]", "result": "Active"},
      {"measurement": "Activity", "setting": "[22]", "result": 805, "unit": "pg/mL"},
      {"measurement": "Kp", "setting": "[23]", "result": 16},
      {"measurement": "microsomal CLint at 1 µM", "setting": "[24]", "result": 16, "unit": "µL/min/mg"},
      {"measurement": "Activity", "setting": "[25]", "result": "Below limit of detection"},
      {"measurement": "Activity", "setting": "[26]", "result": 5185, "unit": "pg/g"},
      {"measurement": "fold change (FC)", "setting": "[27]", "result": 845},
      {"measurement": "Activity", "setting": "[28]", "result": 1505, "unit": "pg/mL"},
      {"measurement": "inhibition (INH)", "setting": "[29]", "result": "Not Active"},
      {"measurement": "AUC(0-t)", "setting": "[30]", "result": 679, "unit": "ng·h/mL"},
      {"measurement": "Activity", "setting": "[31]", "result": "Below limit of detection"}
    ]}
  ]
}
